# Source: ChEMBL document CHEMBL1795235, “Quercetin diacylglycoside analogues showing dual inhibition of DNA gyrase and topoisomerase IV as novel antibacterial agents” (J Med Chem, 2011)
# pIC50: −log10 of the molar value.
# Columns and labels:
# Staphylococcus aureus [1] = assay: Antibacterial activity against methicillin-resistant Staphylococcus aureus OM584 after 24 hrs by microdilution method; type: functional; settings: OM584, 24 h
# Procedure, shortened: (§1)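 Broth microdilution in Mueller-Hinton broth with 0.85% NaCl, inoculum about 10^5 CFU per 100 μL. Compounds were diluted in water from 25.6 mg/mL stocks to final 2-fold series of 0.062–128 μg/mL. Plates were incubated 24 h at 35 °C. MIC was the lowest concentration at which all triplicate wells were clear, from three independent determinations.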
# Escherichia coli = assay: Antibacterial activity against Escherichia coli K-12 after 24 hrs by microdilution method; type: functional; settings: K-12, 24 h
# Procedure, shortened: (§2)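 Broth microdilution in Mueller-Hinton broth with 0.85% NaCl, inoculum about 10^5 CFU per 100 μL. Compounds diluted from 25.6 mg/mL stocks in water to 2-fold series, final 0.062–128 μg/mL. […] Three independent determinations.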
# Staphylococcus aureus [2] = assay: Antibacterial activity against methicillin-resistant Staphylococcus aureus OM481 after 24 hrs by microdilution method; type: functional; settings: OM481, 24 h; procedure, shortened: as §1
# Enterococcus [3] = assay: Antibacterial activity against vancomycin resistant Enterococcus NCTC 12201 after 24 hrs by microdilution method; type: functional; settings: NCTC 12201, 24 h; procedure, shortened: as §1
# Staphylococcus aureus [4] = assay: Antibacterial activity against methicillin-susceptible Staphylococcus aureus 209P after 24 hrs by microdilution method; type: functional; procedure, shortened: as §1
# Pseudomonas aeruginosa = assay: Antibacterial activity against Pseudomonas aeruginosa PAO1 after 24 hrs by microdilution method; type: functional; settings: PAO1, 24 h; procedure, shortened: as §2
# [5] = Inhibition of Escherichia coli DNA gyrase assessed as inhibition of pBR322 supercoiling by densitometry
# Procedure, shortened: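 One unit of E. coli gyrase with 0.5 μg relaxed pBR322 DNA, 37 °C, 30 min. Stopped with sucrose/EDTA dye, run on 1.0% agarose in TAE. IC50 from densitometry via log-interpolation equation.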
# Staphylococcus aureus [6] = assay: Antibacterial activity against methicillin-resistant Staphylococcus aureus COL after 24 hrs by microdilution method; type: functional; procedure, shortened: as §1
# [7] = Inhibition of Staphylococcus aureus DNA Topoisomerase 4-mediated decatenation of kDNA after 30 mins by densitometry
# Procedure, shortened: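 Purchased S. aureus topoIV, one unit with 200 ng kDNA, 37 °C, 30 min. Products resolved on 1.0% agarose in TAE. IC50 of decatenation from densitometry by interpolation equation, at least three determinations.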
# Enterococcus [8] = assay: Antibacterial activity against vancomycin resistant Enterococcus FN-1 after 24 hrs by microdilution method; type: functional; settings: FN-1, 24 h; procedure, shortened: as §1
# Staphylococcus aureus [9] = assay: Antibacterial activity against methicillin-resistant Staphylococcus aureus N315 after 24 hrs by microdilution method; type: functional; settings: N315, 24 h; procedure, shortened: as §1
# Streptococcus pneumoniae = assay: Antibacterial activity against Streptococcus pneumoniae R6 after 24 hrs by microdilution method; type: functional; settings: R6, 24 h; procedure, shortened: as §2
# Staphylococcus aureus [10] = assay: Antibacterial activity against vancomycin-intermediate Staphylococcus aureus Mu50 after 24 hrs by microdilution method; type: functional; settings: Mu50, 24 h; procedure, shortened: as §1
# [11] = Inhibition of Escherichia coli DNA topoisomerase 4 subunit ParC/DNA topoisomerase 4 subunit ParE-mediated decatenation of kDNA by densitometry
# Procedure, shortened: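 Purchased E. coli topoIV kit enzyme, one unit with 200 ng kDNA, 37 °C, 30 min. Buffer: 50 mM HEPES-KOH pH 7.6, 5 mM magnesium acetate, 100 mM potassium glutamate, 10 mM DTT, 1 mM ATP, 40% glycerol. Gel on 1.0% agarose in TAE. IC50 of decatenation from densitometry by interpolation equation, at least three determinations.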
Structure (SMILES),MIC (Staphylococcus aureus [1]) [µg/mL],MIC (Escherichia coli) [µg/mL],MIC (Staphylococcus aureus [2]) [µg/mL],MIC (Enterococcus [3]) [µg/mL],MIC (Staphylococcus aureus [4]) [µg/mL],MIC (Pseudomonas aeruginosa) [µg/mL],pIC50 [5],MIC (Staphylococcus aureus [6]) [µg/mL],pIC50 [7],MIC (Enterococcus [8]) [µg/mL],MIC (Staphylococcus aureus [9]) [µg/mL],MIC (Streptococcus pneumoniae) [µg/mL],MIC (Staphylococcus aureus [10]) [µg/mL],pIC50 [11]
CC1O[C@H](Oc2c(-c3ccc(O)cc3)oc3cc(O)cc(O)c3c2=O)[C@@H](OC(=O)/C=C/c2ccc(O)cc2)[C@@H](O)[C@@H]1OC(=O)/C=C/c1ccc(O)cc1 (some centres undefined),2,> 128,1,4,0.5,> 128,5.51,1,5.57,8,1,–,–,–
CCCc1ccc(C(=O)OC[C@H]2O[C@@H](Oc3c(-c4ccc(O)c(O)c4)oc4cc(O)cc(O)c4c3=O)[C@H](OC(=O)c3ccc(CCC)cc3)[C@@H](O)[C@H]2O)cc1,4,> 128,4,4,2,> 128,6.11,16,5.71,8,2,2,4,4.96
CCOc1ccc(C(=O)OC[C@H]2O[C@@H](Oc3c(-c4ccc(O)c(O)c4)oc4cc(O)cc(O)c4c3=O)[C@H](OC(=O)c3ccc(OCC)cc3)[C@@H](O)[C@H]2O)cc1,4,> 128,4,8,4,> 128,6.37,16,5.75,8,8,4,4,4.95
Cc1ccc(CC(=O)OC[C@H]2O[C@@H](Oc3c(-c4ccc(O)c(O)c4)oc4cc(O)cc(O)c4c3=O)[C@H](OC(=O)Cc3ccc(C)cc3)[C@@H](O)[C@H]2O)cc1,2,> 128,2,4,4,> 128,5.66,16,5.57,8,8,2,4,4.98
O=C(CCCCc1ccc(F)cc1)OC[C@H]1O[C@@H](Oc2c(-c3ccc(O)c(O)c3)oc3cc(O)cc(O)c3c2=O)[C@H](OC(=O)CCCCc2ccc(F)cc2)[C@@H](O)[C@H]1O,4,> 128,4,16,4,> 128,5.30,16,5.39,16,2,8,16,< 4.92
CCn1cc(C(=O)O)c(=O)c2cc(F)c(N3CCNCC3)cc21 [NORFLOXACIN],128,0.25,64,4,0.5,0.25,7.05,1,5.46,> 128,2,0.25,> 128,–
O=C(CCc1ccc(F)cc1)O[C@H]1[C@H](Oc2c(-c3ccc(O)c(O)c3)oc3cc(O)cc(O)c3c2=O)O[C@H](CO)[C@@H](O)[C@@H]1OC(=O)CCc1ccc(F)cc1,2,–,2,1,0.25,–,–,1,6.16,1,0.25,0.5,1,4.98
O=c1c(O)c(-c2ccc(O)c(O)c2)oc2cc(O)cc(O)c12 [QUERCETIN],> 128,64,> 128,> 128,> 128,> 128,6.85,> 128,–,> 128,> 128,> 128,> 128,5.19
